Measured values published in ChEMBL document CHEMBL4622973, “Discovery of Potent Small-Molecule SIRT6 Activators: Structure-Activity Relationship and Anti-Pancreatic Ductal Adenocarcinoma Activity” (J Med Chem, 2020).
Active and inactive are the calls of the source. The rule behind the calls is not given here.

Columns and labels:
Homo sapiens = species: Homo sapiens; assay: Selectivity index, ratio of IC50 for SIRT1 (unknown origin) to EC1.5 for N-terminal his-tagged human SIRT6 expressed in Escherichia coli M15 [pREP4]
[1] = target: T1, NAD-dependent protein deacylase sirtuin-6 (Homo sapiens, UniProt Q8N6T7); assay: Activation of N-terminal his-tagged human SIRT6 expressed in Escherichia coli M15 [pREP4] assessed as increase in deacetylation activity incubated for 2 hrs using Ac-RYQK(Myr)-AMC substrate by FDL assay relative to control
[2] = target: T1, NAD-dependent protein deacylase sirtuin-6; assay: Binding affinity to N-terminal his-tagged human SIRT6 expressed in Escherichia coli M15 [pREP4] by ITC assay
How it was run: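 ITC at 25 °C in 20 mM HEPES pH 7.5, 100 mM NaCl, 2 mM DTT. SIRT6 (400 µM) injected into a cell holding activator (80 µM). Kd derived from the binding isotherm.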

[3] = target: T1, NAD-dependent protein deacylase sirtuin-6; assay: Activation of N-terminal his-tagged human SIRT6 expressed in Escherichia coli M15 [pREP4] assessed as increase in peptide demyristoylation incubated for 120 mins using Ac-EALPKK(Myr)-AMC substrate by HPLC analysis
How it was run: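 SIRT6 (10 μM) incubated with 100 μM Ac-EALPKK(Myr)-AMC, 3 mM NAD⁺ in assay buffer, with DMSO or 25 μM compound, 37 °C for 2 h. Quenched with 100 mM HCl/160 mM acetic acid at 37 °C for 30 min, centrifuged, supernatant analysed by reverse-phase C18 HPLC, water/acetonitrile with 0.1% TFA.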

ASPC1 = assay: Antiproliferative activity against human AsPC1 cells assessed as reduction in cell viability incubated for 72 hrs by MTT assay; format: functional, cell-based
How it was run: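 PDAC cells grown in DMEM or RPMI1640 with 10% FBS and penicillin/streptomycin at 37 °C, 5% CO2. Plated in triplicate, then treated with a concentration series for 72 h. Viability read by MTT. IC50 calculated from dose-response curves.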

Bel-7402 = assay: Antiproliferative activity against human Bel7402 cells assessed as reduction in cell viability incubated for 72 hrs by MTT assay; format: functional, cell-based
SW-620 = assay: Antiproliferative activity against human SW620 cells assessed as reduction in cell viability incubated for 72 hrs by MTT assay; format: functional, cell-based
NCI-H526 = assay: Antiproliferative activity against human NCI-H526 cells assessed as reduction in cell viability incubated for 72 hrs by MTT assay; format: functional, cell-based
BXPC-3 = assay: Induction of cell cycle arrest in human BxPC3 cells assessed as increase in accumulation at G2 phase incubated for 48 hrs by propidium iodide staining based flow cytometry; format: functional
How it was run: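 PANC-1 and BXPC-3 cells in 6-well plates treated with a concentration series for 48 h. Stained with 50 µg/mL propidium iodide for 30 min in the dark. DNA content analysed by flow cytometry for cell-cycle phase distribution.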

PANC-1 = assay: Induction of apoptosis in human PANC1 cells incubated for 48 hrs by propidium iodide and Annexin V-FITC staining based flow cytometry; format: functional, cell-based
How it was run: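 PANC-1 and BXPC-3 cells seeded in 6-well plates and treated with a concentration series for 48 h. Stained with Annexin V-FITC and propidium iodide for 10 min in the dark. Annexin V+ populations measured by flow cytometry.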

[4] = target: T1, NAD-dependent protein deacylase sirtuin-6; assay: […] in human PANC1 cells assessed as reduction in H3K9ac levels incubated for 72 hrs by Western blot analysis; format: cell-based; conditions: PANC-1
How it was run: (§1)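 Cells incubated 72 h with various compound concentrations; whole-cell RIPA lysates with protease inhibitors, BCA-normalised, separated on 12% SDS-PAGE, transferred to PVDF, blocked in 5% milk or BSA. Probed 10 h at 4 °C with antibodies to SIRT6, acetyl-H3K9/K18/K56, total H3, Lin28b, Myc, IGF2BP3, β-actin; HRP secondary, chemiluminescent detection.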

[5] = target: T1, NAD-dependent protein deacylase sirtuin-6; assay: […] in human PANC1 cells assessed as reduction in Lin28b expression levels at 25 uM incubated for 72 hrs by Western blot analysis; format: cell-based; conditions: PANC-1; how it was run: as §1
[6] = Toxicity in BALB/c nude mouse xenografted with human PANC1 cells assessed as induction of toxicity symptoms at 100 to 150 mg/kg/day, po for 30 days; format: organism-based, PANC-1; conditions: in vivo, 720 h
How it was run: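 Female BALB/c nude mice, 6–8 weeks old, received 5×10⁶–1×10⁷ PANC-1 cells subcutaneously in the right flank. Once tumors reached 130–150 mm³, mice were randomized (n = 6) to vehicle or 100 or 150 mg/kg/d given orally for 30 days. Body weight and toxicity were monitored against the vehicle group.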

[7] = Half life in Sprague-Dawley rat at 10 mg/kg, po after 0.083 to 24 hrs by LC-MS/MS analysis; format: ADME, organism-based; conditions: in vivo
How it was run: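 Male Sprague-Dawley rats, 6-8 weeks old. Dosing solution of 10 (PO) or 2 (IV) mg/mL in 5% DMSO, 10% Solutol and 85% saline, pH 7. Blood taken by cardiac puncture at 0.083–24 h (PO) or 0.25–24 h (IV). Plasma levels measured by LC-MS/MS. Values are mean ± SD, n = 3.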

[8] = target: NAD-dependent protein deacetylase sirtuin-3, mitochondrial (Homo sapiens, UniProt Q9NTG7); assay: Inhibition of SIRT3 (unknown origin) by FDL assay
How it was run: (§2)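 SIRT3 and SIRT5 tested by an outsourced FDL fluorogenic deacetylase assay, each from a different contract provider. The IC50 was determined for each enzyme, with concentrations going up to 200 μM.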

[9] = target: NAD-dependent protein deacylase sirtuin-5, mitochondrial (Homo sapiens, UniProt Q9NXA8); assay: Inhibition of SIRT5 (unknown origin) by FDL assay; how it was run: as §2
Histone deacetylase 1 = Histone deacetylase 1 (Homo sapiens, UniProt Q13547); assay: Inhibition of HDAC1 (unknown origin) by FDL assay
How it was run: (§3)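 Selectivity testing by FDL assay at concentrations up to 200 µM. SIRT1-2 assays run by an outside contract provider. Values reported as IC50.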

Histone deacetylase 3 = Histone deacetylase 3 (Homo sapiens, UniProt O15379); assay: Inhibition of HDAC3 (unknown origin) by FDL assay; how it was run: as §3
Histone deacetylase 4 = Histone deacetylase 4 (Homo sapiens, UniProt P56524); assay: Inhibition of HDAC4 (unknown origin) by FDL assay; how it was run: as §3
Histone deacetylase 5 = Histone deacetylase 5 (Homo sapiens, UniProt Q9UQL6); assay: Inhibition of HDAC5 (unknown origin) by FDL assay; how it was run: as §3
[10] = target: Protein deacetylase HDAC6 (Homo sapiens, UniProt Q9UBN7); assay: Inhibition of HDAC6 (unknown origin) by FDL assay; how it was run: as §3
Histone deacetylase 11 = Histone deacetylase 11 (Homo sapiens, UniProt Q96DB2); assay: Inhibition of HDAC11 (unknown origin) by FDL assay; how it was run: as §3
[11] = target: T1, NAD-dependent protein deacylase sirtuin-6; assay: Activation of N-terminal his-tagged human SIRT6 expressed in Escherichia coli M15 [pREP4] assessed as increase in deacetylation activity incubated for 2 hrs using Ac-RYQK(Ac)-AMC substrate by HPLC analysis

T1 sequence (Q8N6T7 whole entry): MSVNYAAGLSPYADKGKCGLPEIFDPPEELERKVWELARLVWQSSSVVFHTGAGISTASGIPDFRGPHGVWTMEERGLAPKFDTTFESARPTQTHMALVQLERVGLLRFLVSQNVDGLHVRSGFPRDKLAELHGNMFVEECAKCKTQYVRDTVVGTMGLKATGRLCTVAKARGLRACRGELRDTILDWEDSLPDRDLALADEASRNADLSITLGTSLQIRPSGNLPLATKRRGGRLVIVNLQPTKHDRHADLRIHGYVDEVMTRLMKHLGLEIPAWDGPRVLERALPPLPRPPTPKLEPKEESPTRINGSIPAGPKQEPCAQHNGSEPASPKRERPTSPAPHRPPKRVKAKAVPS
NAD-dependent protein deacylase sirtuin-5, mitochondrial, sequence (Q9NXA8 whole entry): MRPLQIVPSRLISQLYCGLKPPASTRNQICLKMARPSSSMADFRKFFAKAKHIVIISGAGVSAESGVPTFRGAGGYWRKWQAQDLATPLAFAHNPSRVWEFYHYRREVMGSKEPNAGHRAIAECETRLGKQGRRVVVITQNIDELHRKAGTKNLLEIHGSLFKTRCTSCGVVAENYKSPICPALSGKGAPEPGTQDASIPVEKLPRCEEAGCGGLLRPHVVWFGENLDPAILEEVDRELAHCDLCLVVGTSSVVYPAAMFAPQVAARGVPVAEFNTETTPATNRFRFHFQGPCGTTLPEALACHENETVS
Histone deacetylase 3, sequence (O15379 whole entry): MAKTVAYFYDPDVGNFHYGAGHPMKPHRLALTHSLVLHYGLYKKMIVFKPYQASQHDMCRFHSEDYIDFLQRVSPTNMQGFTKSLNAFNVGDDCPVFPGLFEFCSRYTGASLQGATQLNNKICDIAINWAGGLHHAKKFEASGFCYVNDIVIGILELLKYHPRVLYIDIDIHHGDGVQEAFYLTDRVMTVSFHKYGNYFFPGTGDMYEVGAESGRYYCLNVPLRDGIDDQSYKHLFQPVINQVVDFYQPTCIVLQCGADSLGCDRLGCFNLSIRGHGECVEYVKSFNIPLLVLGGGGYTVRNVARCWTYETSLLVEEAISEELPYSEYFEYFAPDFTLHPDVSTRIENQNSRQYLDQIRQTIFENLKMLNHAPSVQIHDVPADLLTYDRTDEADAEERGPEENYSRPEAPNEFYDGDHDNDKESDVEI
Protein deacetylase HDAC6, sequence (Q9UBN7 whole entry): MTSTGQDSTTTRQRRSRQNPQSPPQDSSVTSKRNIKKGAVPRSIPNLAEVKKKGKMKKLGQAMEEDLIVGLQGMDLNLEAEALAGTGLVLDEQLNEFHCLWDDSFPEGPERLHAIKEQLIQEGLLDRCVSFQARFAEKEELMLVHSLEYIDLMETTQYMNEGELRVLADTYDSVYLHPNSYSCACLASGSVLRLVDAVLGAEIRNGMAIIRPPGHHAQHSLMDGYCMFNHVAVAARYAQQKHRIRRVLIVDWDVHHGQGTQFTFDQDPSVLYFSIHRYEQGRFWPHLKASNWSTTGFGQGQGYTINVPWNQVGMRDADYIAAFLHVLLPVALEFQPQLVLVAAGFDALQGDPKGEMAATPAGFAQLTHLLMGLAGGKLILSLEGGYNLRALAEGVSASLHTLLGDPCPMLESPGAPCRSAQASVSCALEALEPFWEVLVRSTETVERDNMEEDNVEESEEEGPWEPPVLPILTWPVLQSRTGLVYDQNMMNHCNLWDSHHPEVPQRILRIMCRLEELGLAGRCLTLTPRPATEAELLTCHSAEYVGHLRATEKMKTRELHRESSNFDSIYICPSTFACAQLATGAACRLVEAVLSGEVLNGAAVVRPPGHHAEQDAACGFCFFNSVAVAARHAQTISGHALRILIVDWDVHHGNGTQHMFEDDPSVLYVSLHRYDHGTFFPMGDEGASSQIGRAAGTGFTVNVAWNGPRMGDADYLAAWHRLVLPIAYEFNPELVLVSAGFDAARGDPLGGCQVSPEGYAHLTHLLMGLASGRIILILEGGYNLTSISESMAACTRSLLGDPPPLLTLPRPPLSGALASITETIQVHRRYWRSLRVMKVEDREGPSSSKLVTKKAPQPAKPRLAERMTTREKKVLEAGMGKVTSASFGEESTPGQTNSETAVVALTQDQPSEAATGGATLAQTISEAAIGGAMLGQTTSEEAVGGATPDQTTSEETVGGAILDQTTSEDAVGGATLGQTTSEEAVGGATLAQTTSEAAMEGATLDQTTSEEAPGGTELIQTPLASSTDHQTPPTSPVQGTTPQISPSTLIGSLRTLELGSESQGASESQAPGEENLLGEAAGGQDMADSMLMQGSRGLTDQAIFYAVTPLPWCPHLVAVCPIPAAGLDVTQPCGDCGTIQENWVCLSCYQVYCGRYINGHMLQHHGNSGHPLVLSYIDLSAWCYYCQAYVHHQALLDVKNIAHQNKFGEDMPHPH
Histone deacetylase 5, sequence (Q9UQL6 whole entry): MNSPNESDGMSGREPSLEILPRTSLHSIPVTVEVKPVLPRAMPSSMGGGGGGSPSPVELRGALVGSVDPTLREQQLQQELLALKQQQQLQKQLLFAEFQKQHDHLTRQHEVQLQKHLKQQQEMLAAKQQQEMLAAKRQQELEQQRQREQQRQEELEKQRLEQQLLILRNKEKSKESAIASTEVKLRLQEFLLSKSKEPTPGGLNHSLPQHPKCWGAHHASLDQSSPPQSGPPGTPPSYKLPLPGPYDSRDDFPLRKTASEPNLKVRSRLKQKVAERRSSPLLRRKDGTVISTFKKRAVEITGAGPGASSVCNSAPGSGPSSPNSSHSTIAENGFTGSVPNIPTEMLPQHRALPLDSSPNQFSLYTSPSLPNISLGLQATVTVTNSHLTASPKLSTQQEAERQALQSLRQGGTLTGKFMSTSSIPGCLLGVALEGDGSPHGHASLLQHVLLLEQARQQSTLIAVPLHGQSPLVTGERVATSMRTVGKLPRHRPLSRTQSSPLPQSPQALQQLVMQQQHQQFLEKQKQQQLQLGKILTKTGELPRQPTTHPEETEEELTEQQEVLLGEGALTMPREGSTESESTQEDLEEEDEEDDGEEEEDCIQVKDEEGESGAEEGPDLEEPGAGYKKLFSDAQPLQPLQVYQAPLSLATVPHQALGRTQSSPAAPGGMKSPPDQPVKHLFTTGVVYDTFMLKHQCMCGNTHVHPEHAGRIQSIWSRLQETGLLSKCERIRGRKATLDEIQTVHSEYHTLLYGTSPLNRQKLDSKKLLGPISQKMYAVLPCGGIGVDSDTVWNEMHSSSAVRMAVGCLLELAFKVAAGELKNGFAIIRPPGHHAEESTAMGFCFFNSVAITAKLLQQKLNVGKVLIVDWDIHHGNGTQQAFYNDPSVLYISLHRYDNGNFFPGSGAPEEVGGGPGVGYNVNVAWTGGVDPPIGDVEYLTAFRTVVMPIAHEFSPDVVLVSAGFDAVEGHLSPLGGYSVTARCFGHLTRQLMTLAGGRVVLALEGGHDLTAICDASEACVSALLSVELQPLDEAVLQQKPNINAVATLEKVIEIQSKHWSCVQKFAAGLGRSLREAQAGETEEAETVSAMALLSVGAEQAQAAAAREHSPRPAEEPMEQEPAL
Histone deacetylase 4, sequence (P56524 whole entry): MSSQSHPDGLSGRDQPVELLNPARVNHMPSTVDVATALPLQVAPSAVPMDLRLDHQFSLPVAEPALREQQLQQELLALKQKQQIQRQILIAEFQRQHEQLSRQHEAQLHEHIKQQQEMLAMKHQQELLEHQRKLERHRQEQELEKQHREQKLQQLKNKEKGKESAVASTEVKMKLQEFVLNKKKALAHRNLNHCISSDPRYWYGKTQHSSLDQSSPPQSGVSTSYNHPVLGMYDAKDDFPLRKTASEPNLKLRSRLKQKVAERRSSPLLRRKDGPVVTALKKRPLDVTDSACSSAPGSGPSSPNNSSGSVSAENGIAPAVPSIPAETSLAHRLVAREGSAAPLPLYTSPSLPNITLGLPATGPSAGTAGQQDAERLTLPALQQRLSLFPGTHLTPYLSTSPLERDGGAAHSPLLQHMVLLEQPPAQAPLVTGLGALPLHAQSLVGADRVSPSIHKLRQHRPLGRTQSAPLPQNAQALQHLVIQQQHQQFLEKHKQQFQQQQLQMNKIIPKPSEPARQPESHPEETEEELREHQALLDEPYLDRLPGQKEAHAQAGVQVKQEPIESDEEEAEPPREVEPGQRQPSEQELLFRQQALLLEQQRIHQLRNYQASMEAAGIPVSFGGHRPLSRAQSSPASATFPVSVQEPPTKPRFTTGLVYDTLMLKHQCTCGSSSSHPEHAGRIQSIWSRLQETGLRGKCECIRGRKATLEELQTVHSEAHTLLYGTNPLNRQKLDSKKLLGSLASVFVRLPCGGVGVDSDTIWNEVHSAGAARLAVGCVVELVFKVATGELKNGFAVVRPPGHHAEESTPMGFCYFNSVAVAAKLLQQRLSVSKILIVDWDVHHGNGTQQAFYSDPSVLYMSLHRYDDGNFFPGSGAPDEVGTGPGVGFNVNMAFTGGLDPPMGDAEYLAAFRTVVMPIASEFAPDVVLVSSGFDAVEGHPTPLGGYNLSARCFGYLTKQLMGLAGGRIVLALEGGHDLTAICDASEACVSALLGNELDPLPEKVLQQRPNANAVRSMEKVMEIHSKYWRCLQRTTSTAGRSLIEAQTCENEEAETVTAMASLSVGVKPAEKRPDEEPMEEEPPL
NAD-dependent protein deacetylase sirtuin-3, mitochondrial, sequence (Q9NTG7 whole entry): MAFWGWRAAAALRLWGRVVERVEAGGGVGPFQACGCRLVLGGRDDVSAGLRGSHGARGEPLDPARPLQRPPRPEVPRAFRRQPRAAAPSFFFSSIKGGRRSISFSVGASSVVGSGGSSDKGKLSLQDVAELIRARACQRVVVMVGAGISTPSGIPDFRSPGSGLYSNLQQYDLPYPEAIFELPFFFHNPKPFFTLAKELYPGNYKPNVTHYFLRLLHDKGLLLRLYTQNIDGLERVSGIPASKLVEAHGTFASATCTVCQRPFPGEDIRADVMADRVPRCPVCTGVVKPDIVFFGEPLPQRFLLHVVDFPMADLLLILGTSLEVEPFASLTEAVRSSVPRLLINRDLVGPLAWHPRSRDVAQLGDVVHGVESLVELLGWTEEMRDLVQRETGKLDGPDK

- Ratio (Homo sapiens): 300
- EC1.5 [1]: 0.49 µM
- EC50 [1]: 5.49 µM
- Kd [2]: 8.85 µM
- Activity [3]: Active
- IC50 (ASPC1; ASPC1, 72 h): 9.66 µM
- inhibition [4]: Dose-dependent effect
- inhibition [5]: Active
- half-life [7]: 451 min
- IC50 [8]: > 200 µM
- IC50 [9]: > 200 µM
- IC50 (Histone deacetylase 1): > 200 µM
- IC50 (Histone deacetylase 3): > 200 µM
- IC50 (Histone deacetylase 4): > 200 µM
- IC50 (Histone deacetylase 5): > 200 µM
- IC50 [10]: > 200 µM
- IC50 (Histone deacetylase 11): > 200 µM
- Activity [11]: Active
Structure (SMILES): O=C(NC(c1ccccc1)c1ccccc1)c1cc(-c2cc3ccccc3o2)nc2ccccc12
- Activity (ASPC1): Dose-dependent effect
- Activity (Bel-7402): Active
- Activity (SW-620): Active
- Activity (NCI-H526): Active
- Activity (BXPC-3): Dose-dependent effect
- Activity (PANC-1): Dose-dependent effect
- Activity [6]: Non-Toxic
